What all share (type): functional, cell-based
Test [1] is described as follows: Cytotoxicity against human MiaPaCa cells assessed as inhibition of cell viability after 6 days by MTT assay. As to conditions: MIA PaCa-2, 144 h. The essentials: (§1)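 Temsirolimus, sunitinib, gemcitabine and 5-fluorouracil served as positive controls.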
The test system of a further test is A498. As to the kind of experiment: Cytotoxicity against human A498 cells assessed as inhibition of cell viability after 6 days by MTT assay. As to conditions: A498, 144 h. The essentials: as §1
(Tetrazolium dyes change colour on reduction, which living cells bring about.)

The subject of a further test is PANC-1. Description: Cytotoxicity against human PANC1 cells assessed as inhibition of cell viability after 6 days by MTT assay. As to conditions: PANC-1, 144 h. Put shortly: as §1
In the next test the test system is ACHN. As to the kind of experiment: Cytotoxicity against human ACHN cells assessed as inhibition of cell viability after 6 days by MTT assay. As to conditions: 144 h. The essentials: as §1

The structures appear in SMILES notation. Bounds are passed on as bounds.

Regarding `Nc1ccn([C@@H]2O[C@H](CO)[C@@H](O)C2(F)F)c(=O)n1` [GEMCITABINE], the IC50 in test [1] was 3 µM.
In the case of `CO[C@H]1C[C@@H]2CC[C@@H](C)[C@@](O)(O2)C(=O)C(=O)N2CCCC[C@H]2C(=O)O[C@H]([C@H](C)C[C@@H]2CC[C@@H](OC(=O)C(C)(CO)CO)[C@H](OC)C2)CC(=O)[C@H](C)/C=C(\C)[C@@H](O)[C@@H](OC)C(=O)[C@H](C)C[C@H](C)/C=C/C=C/C=C/1C` [TEMSIROLIMUS], the IC50 in the test with A498 is 0.5 µM.
Turning to `C=C(C[C@H](O)/C=C(\C)CC/C=C(\C)CCC=C(C)C)[C@H]1CC(=O)C(C)=C[C@H]1O` [PHORBIN A], the IC50 with PANC-1 was 7.8 µM; with ACHN, 10 µM; in test [1], 5.2 µM; in the test with A498 it was 4.9 µM.
In the same order, the values of `CC(=O)O[C@@H]1C[C@@H]2C(C=O)=C[C@]3(C=C(C)C[C@@H](/C=C(\C)CCC=C(C)C)O3)O[C@@H]2C=C1C` [PHORBAKETAL J] are > 50 µM, > 50 µM, > 50 µM and > 50 µM.
In the same order, the values of `CC(=O)O[C@@H]1C[C@@H]2C(CO)=C[C@]3(C=C(C)C[C@@H](/C=C(\C)C/C=C/C(C)(C)OO)O3)O[C@@H]2C=C1C` [PHORBAKETAL F] are > 50 µM, > 50 µM, > 50 µM and > 50 µM.
With `O=c1[nH]cc(F)c(=O)[nH]1` [FLUOROURACIL], in the test on PANC-1, the IC50 amounted to 50 µM.
`CC(C)=CCC/C(C)=C/[C@@H]1CC(C)=C[C@]2(C=C(C=O)[C@H]3C[C@@H](O)C(C)=C[C@H]3O2)O1` [PHORBAKETAL H]: the IC50 in the test on PANC-1 is > 50 µM; in the test with ACHN it was > 50 µM; in test [1], > 50 µM; with A498, 9.8 µM.
As for `CC1=C[C@]2(C=C(CO)[C@H]3CC(=O)C(C)=C[C@H]3O2)O[C@H](/C=C(\C)CCC(=O)C(C)C)C1` [PHORBAKETAL E], the IC50 is 25.3 µM with PANC-1, 18 µM in the test with ACHN, 16.7 µM in test [1] and 12.5 µM in the test on A498.
In the same order, the values of `CC(=O)O[C@H]1C[C@@H]2C(CO)=C[C@]3(C=C(C)C[C@@H](/C=C(\C)C/C=C/C(C)(C)OO)O3)O[C@@H]2C=C1C` [PHORBAKETAL G] are > 50 µM, > 50 µM, > 50 µM and > 50 µM.
Consider `CCN(CC)CCNC(=O)c1c(C)[nH]c(/C=C2\C(=O)Nc3ccc(F)cc32)c1C` [SUNITINIB], for which the IC50 with ACHN came out at 2.5 µM.
Consider `CC(C)=CCC/C(C)=C/[C@@H]1CC(C)=C[C@]2(C=C(C=O)[C@H]3CC(=O)C(C)=C[C@H]3O2)O1` [PHORBAKETAL I], for which the IC50 in the test on PANC-1 is 12.8 µM; with ACHN, 22.3 µM; in test [1], 22 µM; in the test with A498, 9 µM.
In the case of `CC(=O)O[C@H]1C[C@@H]2C(C=O)=C[C@]3(C=C(C)C[C@@H](/C=C(\C)CCC=C(C)C)O3)O[C@@H]2C=C1C` [PHORBAKETAL K], the IC50 (in the test on PANC-1; in the test with ACHN; in test [1]; in the test with A498) was > 50 µM in each case.

Broadly, the IC50 is the concentration that inhibits the measured activity by half.

Source of the values: ChEMBL document CHEMBL2331092, “Bioactive sesterterpenoids from a Korean sponge Monanchora sp” (J Nat Prod, 2013).
